The source of these data is ChEMBL document CHEMBL1152606, “Thienylhalomethylketones: Irreversible glycogen synthase kinase 3 inhibitors as useful pharmacological tools” (Bioorg Med Chem, 2009).

The species named for assay [1] is Rattus norvegicus. The assay can be described thus: Displacement of [3H]cystisine from alpha-BGTX insensitive nicotinic acetylcholine receptor in rat cerebral cortex at 10 uM. It counts as tissue-based.
The species entered for another assay is Bos taurus. Nature of the assay: Inhibition of bovine thymus p56LCK at 10 uM by liquid scintillation counting in presence of [33gammaP]ATP. A digest of the protocol:
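p56lck from bovine thymus; [γ33-P]ATP with polyGT (0.5 mg/mL) substrate; staurosporine reference; liquid scintillation read-out; compounds tested at 10 µM.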

The target in assay [2] is Insulin receptor (Homo sapiens) (UniProt P06213). Nature of the assay: Inhibition of human recombinant IR at 10 uM by liquid scintillation counting in presence of [33gammaP]ATP. A digest of the protocol:
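Human recombinant insulin receptor kinase; [γ33-P]ATP plus poly GT (0.03 mg/mL); staurosporine reference; liquid scintillation detection; 10 µM compound.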

For assay [3], the target named is Glutamate NMDA receptor (Rattus norvegicus) (UniProt P35439+Q00959+Q00960+Q00961+Q62645+Q8VHN2+Q9R1M7). The assay can be described thus: Displacement of [3H]CGP39653 from NMDA receptor in rat cerebral cortex at 10 uM. It counts as tissue-based.
For assay [4], the target named is T1, Glycogen synthase kinase-3 beta (Homo sapiens, UniProt P49841). Nature of the assay: Irreversible inhibition of GSK3-beta mediated phosphorylation measured after careful washes by liquid scintillation counting. A digest of the protocol:
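His-tagged recombinant GSK-3β immobilised on nickel agarose, incubated 20 min at 37 °C with inhibitor, 15 µM ATP, [γ-32P]ATP and GS-1 in Tris/MgCl2/EGTA/EDTA pH 7.5; gel pelleted, washed three times in Tris-MgCl2 buffer, then reassayed 15 min with fresh ATP/GS-1; P81 filter scintillation; activity relative to identically handled control.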

The species named for assay [5] is Rattus norvegicus. The assay can be described thus: Displacement of [3H]cystisine from alpha-BGTX sensitive nicotinic acetylcholine receptor in rat cerebral cortex. Format: tissue-based. Details: concentration or dose not given beside the values. As to conditions: concentration not given here. On the technique in general: Loss of bound radioactivity is the signal in a displacement assay; it reports binding, not function.

The target of assay [6] is T2, Alpha-2A adrenergic receptor (Rattus norvegicus) (UniProt P22909).
T2 sequence (whole entry): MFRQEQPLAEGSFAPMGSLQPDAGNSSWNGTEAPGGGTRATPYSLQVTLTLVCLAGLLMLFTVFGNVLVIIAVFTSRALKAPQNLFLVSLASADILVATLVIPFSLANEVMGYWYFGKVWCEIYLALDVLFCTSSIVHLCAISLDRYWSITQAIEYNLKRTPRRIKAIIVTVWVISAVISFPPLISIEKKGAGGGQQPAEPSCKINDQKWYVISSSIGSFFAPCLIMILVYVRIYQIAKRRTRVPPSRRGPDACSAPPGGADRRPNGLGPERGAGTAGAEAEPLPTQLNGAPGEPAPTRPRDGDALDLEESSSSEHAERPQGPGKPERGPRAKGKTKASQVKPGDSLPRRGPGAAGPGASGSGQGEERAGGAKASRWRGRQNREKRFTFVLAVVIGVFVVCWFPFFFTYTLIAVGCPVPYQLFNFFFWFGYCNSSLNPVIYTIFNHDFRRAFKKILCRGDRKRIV
The assay can be described thus: Displacement of [3H]RX821002 from alpha2 adrenoceptor in rat cerebral cortex at 10 uM. It counts as tissue-based. The gist of the method: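 Rat cerebral cortex source; [3H]RX 821002 ligand at 0.5 nM; yohimbine as reference compound; non-selective alpha-2 site.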

For assay [7], the target named is Dual specificity mitogen-activated protein kinase kinase 1 (Oryctolagus cuniculus) (UniProt P29678). Nature of the assay: Inhibition of rabbit recombinant MEK1 expressed in Escherichia coli at 10 uM by liquid scintillation counting in presence of [33gammaP]ATP. The gist of the method: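 Rabbit recombinant MEK1 from E. coli; ATP plus unactivated MAP kinase (0.01 mg/mL) as substrate; staurosporine reference; liquid scintillation detection; 10 µM.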
Sequence of Dual specificity mitogen-activated protein kinase kinase 1 (Oryctolagus cuniculus) (P29678 whole entry): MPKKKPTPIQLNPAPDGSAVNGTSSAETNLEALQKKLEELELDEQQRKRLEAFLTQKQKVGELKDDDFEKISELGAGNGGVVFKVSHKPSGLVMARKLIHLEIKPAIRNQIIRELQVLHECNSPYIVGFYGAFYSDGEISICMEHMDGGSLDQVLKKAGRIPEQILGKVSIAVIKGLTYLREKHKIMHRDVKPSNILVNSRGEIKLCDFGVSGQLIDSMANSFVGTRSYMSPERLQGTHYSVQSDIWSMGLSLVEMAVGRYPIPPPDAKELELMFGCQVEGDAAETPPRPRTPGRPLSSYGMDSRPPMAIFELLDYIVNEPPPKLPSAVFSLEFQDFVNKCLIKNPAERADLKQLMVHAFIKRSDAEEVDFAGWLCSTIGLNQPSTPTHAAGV

The species entered for assay [8] is Rattus norvegicus. Nature of the assay: Displacement of [3H]AMPA from AMPA receptor in rat cerebral cortex at 10 uM. Format: tissue-based.
Assay [9] deals with Tyrosine-protein kinase ABL1 (Mus musculus) (UniProt P00520). The assay can be described thus: Inhibition of mouse recombinant Abl expressed in Escherichia coli at 10 uM by fluorescence polarization. (In general: Polarisation of emitted light reports the rotation of a fluorescent probe.)
Sequence of Tyrosine-protein kinase ABL1 (Mus musculus) (P00520 whole entry): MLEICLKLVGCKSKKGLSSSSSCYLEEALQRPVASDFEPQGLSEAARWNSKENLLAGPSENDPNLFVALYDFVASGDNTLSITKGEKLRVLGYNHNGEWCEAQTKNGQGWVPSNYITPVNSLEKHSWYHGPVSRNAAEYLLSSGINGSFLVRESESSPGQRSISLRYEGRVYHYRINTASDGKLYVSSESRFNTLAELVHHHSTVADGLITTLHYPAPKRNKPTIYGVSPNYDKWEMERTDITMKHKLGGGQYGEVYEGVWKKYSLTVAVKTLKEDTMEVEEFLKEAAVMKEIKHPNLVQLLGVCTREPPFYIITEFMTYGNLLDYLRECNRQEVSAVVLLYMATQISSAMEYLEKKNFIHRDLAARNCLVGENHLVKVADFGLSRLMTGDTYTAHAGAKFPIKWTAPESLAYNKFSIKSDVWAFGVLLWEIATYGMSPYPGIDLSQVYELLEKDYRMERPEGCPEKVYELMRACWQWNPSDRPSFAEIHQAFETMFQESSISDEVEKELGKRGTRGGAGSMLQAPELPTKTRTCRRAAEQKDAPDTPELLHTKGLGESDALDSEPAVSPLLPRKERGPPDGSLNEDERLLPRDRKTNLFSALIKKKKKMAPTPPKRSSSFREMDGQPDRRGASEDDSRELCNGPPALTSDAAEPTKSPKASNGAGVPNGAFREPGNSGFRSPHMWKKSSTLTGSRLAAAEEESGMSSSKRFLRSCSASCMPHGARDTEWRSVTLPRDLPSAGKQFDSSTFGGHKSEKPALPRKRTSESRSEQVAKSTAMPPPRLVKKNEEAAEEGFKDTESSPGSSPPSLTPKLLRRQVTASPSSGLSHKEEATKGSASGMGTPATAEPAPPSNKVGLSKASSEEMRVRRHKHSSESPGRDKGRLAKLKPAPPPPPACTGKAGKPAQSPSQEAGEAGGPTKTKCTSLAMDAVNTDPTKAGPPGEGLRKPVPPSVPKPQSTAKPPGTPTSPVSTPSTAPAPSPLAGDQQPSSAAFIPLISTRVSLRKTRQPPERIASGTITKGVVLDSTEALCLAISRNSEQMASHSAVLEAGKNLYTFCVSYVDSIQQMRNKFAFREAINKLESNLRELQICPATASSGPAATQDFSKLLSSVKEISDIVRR
In assay [10] the target is Proto-oncogene tyrosine-protein kinase Src (Homo sapiens) (UniProt P12931). The assay can be described thus: Inhibition of Src at 10 uM.
Sequence of Proto-oncogene tyrosine-protein kinase Src (Homo sapiens) (P12931 2-536 limits assumed): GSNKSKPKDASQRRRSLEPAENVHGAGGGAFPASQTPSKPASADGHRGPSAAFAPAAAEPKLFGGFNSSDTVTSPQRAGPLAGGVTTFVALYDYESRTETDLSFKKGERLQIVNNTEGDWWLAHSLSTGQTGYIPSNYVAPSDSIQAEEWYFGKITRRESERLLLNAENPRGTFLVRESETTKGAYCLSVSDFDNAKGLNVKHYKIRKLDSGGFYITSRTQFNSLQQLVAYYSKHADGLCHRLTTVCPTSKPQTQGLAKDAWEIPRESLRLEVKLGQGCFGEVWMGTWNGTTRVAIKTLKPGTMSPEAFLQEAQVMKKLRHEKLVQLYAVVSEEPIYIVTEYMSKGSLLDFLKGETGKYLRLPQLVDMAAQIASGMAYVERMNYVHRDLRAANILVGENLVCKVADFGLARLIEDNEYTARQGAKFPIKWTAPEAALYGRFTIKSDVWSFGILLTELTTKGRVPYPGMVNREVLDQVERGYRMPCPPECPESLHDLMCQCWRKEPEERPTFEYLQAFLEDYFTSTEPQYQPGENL
The species entered for assay [11] is Rattus norvegicus. Nature of the assay: Inhibition of rat CAM2 at 10 uM by liquid scintillation counting in presence of [33gammaP]ATP. A digest of the protocol:
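CaM kinase II from rat brain; [γ33-P]ATP plus autocamtide-2 (5 µM); staurosporine reference; labelled autocamtide-2 counted by liquid scintillation; compounds at 10 µM.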

Assay [12] is described as follows: Displacement of [3H]QNB from muscarinic receptor at 10 uM.
The species entered for assay [13] is Rattus norvegicus. Nature of the assay: Inhibition of rat recombinant MAPK at 10 uM by liquid scintillation counting in presence of [33gammaP]ATP. The gist of the method: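 Rat recombinant ERK42 MAP kinase expressed in E. coli; [γ33-P]ATP with MBP (0.5 mg/mL); staurosporine reference; liquid scintillation read-out; 10 µM compound.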
Assay [14] addresses Epidermal growth factor receptor (Homo sapiens) (UniProt P00533). Nature of the assay: Inhibition of EGFR in human A431 at 10 uM by liquid scintillation counting in presence of [33gammaP]ATP. The gist of the method: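 EGFR kinase from A-431 cells; substrate [γ33-P]ATP plus poly GAT (0.48 mg/mL); PD 153035 reference; product measured by liquid scintillation; compounds at 10 µM.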

Assay [15] has as its target D(2) dopamine receptor (Homo sapiens) (UniProt P14416). Nature of the assay: Displacement of [3H]spiperone from human recombinant dopamine D2 receptor expressed in CHO cells at 10 uM. Format: cell-based. The gist of the method: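 Human recombinant D2 receptor expressed in CHO cells; [3H]spiperone ligand at 0.3 nM; (+)-buctaclamol as reference compound.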
For assay [16], the target named is D(3) dopamine receptor (Homo sapiens) (UniProt P35462). The assay can be described thus: Displacement of [3H]spiperone from human recombinant dopamine D3 receptor expressed in CHO cells at 10 uM. It counts as cell-based. The gist of the method: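 Human recombinant D3 receptor from CHO cells; [3H]spiperone 0.3 nM as ligand; (+)-buctaclamol reference compound.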
Sequence of D(3) dopamine receptor (Homo sapiens) (P35462 whole entry): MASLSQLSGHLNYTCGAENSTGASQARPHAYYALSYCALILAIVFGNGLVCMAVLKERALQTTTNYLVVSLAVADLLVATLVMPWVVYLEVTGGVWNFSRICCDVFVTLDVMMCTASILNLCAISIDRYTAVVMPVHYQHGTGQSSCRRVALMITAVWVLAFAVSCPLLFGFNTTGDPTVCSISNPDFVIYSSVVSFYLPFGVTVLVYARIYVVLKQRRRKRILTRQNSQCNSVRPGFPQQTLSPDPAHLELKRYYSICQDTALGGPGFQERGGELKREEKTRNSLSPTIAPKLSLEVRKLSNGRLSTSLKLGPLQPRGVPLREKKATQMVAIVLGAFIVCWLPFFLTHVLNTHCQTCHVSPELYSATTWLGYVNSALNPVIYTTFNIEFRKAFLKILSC

Assay [17] concerns 5-HT (non-selective) serotonin receptor (Rattus norvegicus). The assay can be described thus: Inhibition of [3H]serotonine binding to non-selective 5-HT serotoninergic receptor in rat cerebral cortex at 10 uM.
For assay [18], the target named is T1, Glycogen synthase kinase-3 beta. The assay can be described thus: Noncompetitive inhibition of GSK3-beta by double-reciprocal plotting in presence of 15 uM ATP. The gist of the method:
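Double-reciprocal kinetics: GS-1 varied 6.5–100 µM with inhibitor 1–2 µM at fixed 15 µM ATP; [γ-32P] filter assay, V as pmol phosphate/20 min; each point mean of three experiments.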

Assay [19] has the same target. The assay can be described thus: Noncompetitive inhibition of GSK3-beta by double-reciprocal plotting in presence of increasing ATP. The gist of the method: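 Lineweaver-Burk analysis with ATP varied 6.5–100 µM and inhibitor 1–2 µM, GS-1 fixed at 15 µM; 20 min [γ-32P] incorporation into GS-1, V as pmol phosphate/20 min.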
Assay [20] deals with Glycogen synthase kinase-3 beta (Mus musculus) (UniProt Q9WV60). Nature of the assay: Inhibition of GSK-3-beta-mediated tau phosphorylation in mouse granule cerebellar neurons cells after 16 hrs by Western blot. The gist of the method:
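Cerebellar granule neurons from P6 mice, plated on poly-L-lysine and grown 48 h in serum-free neurobasal/B-27 with 12.5 mM KCl; compounds 0.5–25 µM; LiCl 10 mM positive control with excess myo-inositol; lysates blotted with PHF-1 and Tau-1, normalised to β-actin, densitometry; mean of three experiments, control = 100 r.u.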
(In general: In western blotting, separated proteins are transferred to a membrane and probed.)

The subject of assay [21] is N2a. Nature of the assay: Induction of neurite growth in mouse Neuro2a cells at 0.2 uM after 16 hrs by phase-contrast photography. Format: functional, cell-based. A digest of the protocol:
(§1)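 Neuro2A mouse neuroblastoma cells grown in DMEM with 10% heat-inactivated FCS, 2 mM glutamine and antibiotics; compounds added in serum-containing medium for 16 h; control received DMSO; neurite/cytoplasmic extensions scored by phase-contrast photography.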

Assay [22] deals with N2a. Nature of the assay: Induction of neurite growth in mouse Neuro2a cells at 2 uM after 16 hrs by phase-contrast photography. It counts as functional, cell-based. A digest of the protocol:
as §1

Calls of active or inactive are those of the source. No cut-off for these calls is given here. Where only a bound is given, the exact number is not on record here.

Sequence of Glycogen synthase kinase-3 beta (Mus musculus) (Q9WV60 whole entry, looked up): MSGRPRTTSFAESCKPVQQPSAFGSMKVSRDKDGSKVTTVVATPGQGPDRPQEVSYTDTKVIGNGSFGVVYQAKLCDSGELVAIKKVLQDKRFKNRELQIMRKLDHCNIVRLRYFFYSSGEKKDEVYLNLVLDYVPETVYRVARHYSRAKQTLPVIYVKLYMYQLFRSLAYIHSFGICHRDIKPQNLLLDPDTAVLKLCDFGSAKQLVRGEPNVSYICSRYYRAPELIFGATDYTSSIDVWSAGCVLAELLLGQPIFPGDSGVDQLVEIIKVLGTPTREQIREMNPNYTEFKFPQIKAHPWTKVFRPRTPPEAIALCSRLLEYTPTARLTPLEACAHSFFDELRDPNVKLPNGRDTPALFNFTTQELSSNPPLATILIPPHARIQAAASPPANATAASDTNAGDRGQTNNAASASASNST
T1 sequence (P49841 whole entry, looked up): as the sequence (Q9WV60 whole entry, looked up) above, with P390T, A392T, T400A, A402T counted along it
Sequence of Epidermal growth factor receptor (Homo sapiens) (P00533 whole entry): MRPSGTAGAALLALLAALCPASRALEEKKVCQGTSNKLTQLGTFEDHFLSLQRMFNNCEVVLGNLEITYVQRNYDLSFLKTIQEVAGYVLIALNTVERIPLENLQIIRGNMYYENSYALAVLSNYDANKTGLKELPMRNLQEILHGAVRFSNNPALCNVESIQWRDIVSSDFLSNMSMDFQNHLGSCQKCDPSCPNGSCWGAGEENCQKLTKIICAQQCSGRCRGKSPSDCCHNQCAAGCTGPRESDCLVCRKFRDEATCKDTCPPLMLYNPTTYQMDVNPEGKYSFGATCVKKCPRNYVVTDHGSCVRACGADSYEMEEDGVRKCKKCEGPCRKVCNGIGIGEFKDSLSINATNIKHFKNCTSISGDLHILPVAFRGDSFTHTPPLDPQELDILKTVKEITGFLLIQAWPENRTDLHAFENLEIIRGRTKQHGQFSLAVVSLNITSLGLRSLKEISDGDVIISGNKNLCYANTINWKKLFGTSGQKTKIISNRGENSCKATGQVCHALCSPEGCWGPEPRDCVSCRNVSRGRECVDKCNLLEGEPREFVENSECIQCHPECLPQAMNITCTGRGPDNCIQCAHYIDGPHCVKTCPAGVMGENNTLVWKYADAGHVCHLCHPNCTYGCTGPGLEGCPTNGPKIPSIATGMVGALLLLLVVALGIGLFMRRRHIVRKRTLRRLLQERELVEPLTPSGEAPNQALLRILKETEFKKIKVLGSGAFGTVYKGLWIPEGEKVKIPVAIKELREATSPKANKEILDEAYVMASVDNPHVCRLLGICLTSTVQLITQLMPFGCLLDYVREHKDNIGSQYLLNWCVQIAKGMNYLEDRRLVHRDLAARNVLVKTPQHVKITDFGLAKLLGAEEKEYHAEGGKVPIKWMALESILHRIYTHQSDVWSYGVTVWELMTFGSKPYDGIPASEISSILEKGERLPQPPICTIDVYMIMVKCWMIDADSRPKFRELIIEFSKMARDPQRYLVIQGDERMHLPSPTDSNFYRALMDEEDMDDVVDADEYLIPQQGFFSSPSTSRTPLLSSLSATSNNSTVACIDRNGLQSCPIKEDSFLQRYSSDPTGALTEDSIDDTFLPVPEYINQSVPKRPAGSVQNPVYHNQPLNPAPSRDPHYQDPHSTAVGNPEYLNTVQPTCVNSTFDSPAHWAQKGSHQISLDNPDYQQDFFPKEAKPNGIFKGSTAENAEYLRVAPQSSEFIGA
Sequence of D(2) dopamine receptor (Homo sapiens) (P14416 whole entry): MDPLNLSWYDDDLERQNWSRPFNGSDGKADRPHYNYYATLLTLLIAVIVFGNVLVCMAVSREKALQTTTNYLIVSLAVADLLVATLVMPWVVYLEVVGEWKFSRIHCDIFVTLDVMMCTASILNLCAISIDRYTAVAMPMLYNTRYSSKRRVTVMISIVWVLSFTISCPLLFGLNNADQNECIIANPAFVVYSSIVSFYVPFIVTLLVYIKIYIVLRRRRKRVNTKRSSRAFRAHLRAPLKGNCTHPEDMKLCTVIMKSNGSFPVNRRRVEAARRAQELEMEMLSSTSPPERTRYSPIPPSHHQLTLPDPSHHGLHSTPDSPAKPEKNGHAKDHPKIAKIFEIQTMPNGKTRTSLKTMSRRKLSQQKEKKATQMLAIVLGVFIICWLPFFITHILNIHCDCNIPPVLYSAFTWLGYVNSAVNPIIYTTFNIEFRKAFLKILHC

As a reminder, the inhibition is the percentage by which the read-out fell short of the control. For `O=C(CCl)c1cc(Br)c(Br)s1`, the inhibition (in the assay listed under Rattus norvegicus [1]; in the assay filed under Bos taurus; in [2]; in [3]; in the assay filed under Rattus norvegicus [5]; in assay [6]) was below 10% each time. The inhibition is below 10% in assay [7]; below 10% in the assay filed under Rattus norvegicus [8]; below 10% in assay [9]; 69% in assay [10]; below 10% in the assay listed under Rattus norvegicus [11]; below 10% in assay [12]. In addition, the inhibition (in the assay filed under Rattus norvegicus [13]; in assay [14]; in assay [15]; in [16]; in assay [17]) was below 10% throughout. In addition, the outcome in assay [4] was Active.

For the compound `O=C(CCl)c1csc(C(=O)CCl)c1`, the inhibition in the assay filed under Rattus norvegicus [1] was below 10%; in the assay listed under Bos taurus, 49%; in assay [2] it was 12%; in assay [3], below 10%; in the assay filed under Rattus norvegicus [5], below 10%; in [6], 10%. The inhibition in assay [7] was below 10%; in the assay listed under Rattus norvegicus [8], 25%; in [9], below 10%; in assay [10], 94%; in the assay filed under Rattus norvegicus [11] it was 21%; in assay [12], below 10%. Further, the inhibition was below 10% in the assay listed under Rattus norvegicus [13]; 16% in [14]; below 10% in [15]; below 10% in [16]; below 10% in [17]. Further, the inhibition entry in assay [18] and in assay [19] was “Active” in each case. The result (in assay [20]; in the assay on N2a [21]) was Active.

Regarding `O=C(CCl)c1ccc(Br)s1`, the inhibition (in the assay listed under Rattus norvegicus [1]; in the assay filed under Bos taurus; in assay [2]; in [3]; in the assay listed under Rattus norvegicus [5]; in assay [6]) was below 10% throughout. For the same compound, the inhibition was below 10% in assay [7]; below 10% in the assay listed under Rattus norvegicus [8]; below 10% in [9]; 19% in assay [10]; 16% in the assay listed under Rattus norvegicus [11]; below 10% in assay [12]. For the same compound, the inhibition (in the assay listed under Rattus norvegicus [13]; in assay [14]; in assay [15]; in [16]; in [17]) was below 10% in each case. Also, the outcome in assay [20] was Active.

Turning to `O=C(CCl)c1c(Br)sc(Cl)c1Cl`, the inhibition was below 10% in the assay listed under Rattus norvegicus [1]; 33% in the assay filed under Bos taurus; below 10% in assay [2]; 13% in [3]; below 10% in the assay filed under Rattus norvegicus [5]; below 10% in assay [6]. In addition, the inhibition in assay [7] is below 10%; in the assay filed under Rattus norvegicus [8], below 10%; in assay [9] it was below 10%; in assay [10], 26%; in the assay filed under Rattus norvegicus [11], below 10%; in assay [12], below 10%. The inhibition in the assay filed under Rattus norvegicus [13] is below 10%; in [14] it was below 10%; in [15], 31%; in [16] it was below 10%; in assay [17], below 10%. Also, the inhibition result in [18] and in assay [19] was “Active” each time. The outcome (in assay [4]; in [20]; with N2a [22]) was Active.

`O=C(CCl)c1ccc(Cl)s1`: the inhibition (in the assay listed under Rattus norvegicus [1]; in the assay listed under Bos taurus; in assay [2]; in assay [3]; in the assay listed under Rattus norvegicus [5]; in assay [6]) was below 10% throughout. Moreover, the inhibition in [7] was below 10%; in the assay filed under Rattus norvegicus [8], 17%; in assay [9], below 10%; in assay [10] it was below 10%; in the assay filed under Rattus norvegicus [11] it was below 10%; in assay [12], below 10%. The inhibition (in the assay filed under Rattus norvegicus [13]; in assay [14]; in assay [15]; in assay [16]; in assay [17]) was below 10% throughout. In addition, in assay [20], the outcome was Active.

As for `O=C(CCl)c1cscc1Cl`, the inhibition in the assay filed under Rattus norvegicus [1] was below 10%; in the assay filed under Bos taurus, 31%; in [2], below 10%; in assay [3] it was 16%; in the assay listed under Rattus norvegicus [5], below 10%; in [6] it was below 10%. Further, the inhibition was below 10% in assay [7]; below 10% in the assay listed under Rattus norvegicus [8]; below 10% in assay [9]; 24% in assay [10]; below 10% in the assay listed under Rattus norvegicus [11]; below 10% in [12]. Moreover, the inhibition in the assay listed under Rattus norvegicus [13] was below 10%; in [14], below 10%; in assay [15] it was 13%; in assay [16], below 10%; in [17], below 10%. The result in assay [20] was Active.
